# Source: ChEMBL document CHEMBL1221300, “Synthesis and biochemical evaluation of a range of (4-substituted phenyl)sulfonate derivatives of 4-hydroxybenzyl imidazole-based compounds as potent inhibitors of 17alpha-hydroxylase/17,20-lyase (P45017alpha) derived from rat testicular microsomes” (Bioorg Med Chem Lett, 2010)
# Experiments:
# [1] = target: T1, Steroid 17-alpha-hydroxylase/17,20 lyase (Rattus norvegicus, UniProt P11715); assay: Inhibition of 17,20-lyase activity of rat testicular microsomal P450-17alpha
# T1 sequence (P11715 whole entry): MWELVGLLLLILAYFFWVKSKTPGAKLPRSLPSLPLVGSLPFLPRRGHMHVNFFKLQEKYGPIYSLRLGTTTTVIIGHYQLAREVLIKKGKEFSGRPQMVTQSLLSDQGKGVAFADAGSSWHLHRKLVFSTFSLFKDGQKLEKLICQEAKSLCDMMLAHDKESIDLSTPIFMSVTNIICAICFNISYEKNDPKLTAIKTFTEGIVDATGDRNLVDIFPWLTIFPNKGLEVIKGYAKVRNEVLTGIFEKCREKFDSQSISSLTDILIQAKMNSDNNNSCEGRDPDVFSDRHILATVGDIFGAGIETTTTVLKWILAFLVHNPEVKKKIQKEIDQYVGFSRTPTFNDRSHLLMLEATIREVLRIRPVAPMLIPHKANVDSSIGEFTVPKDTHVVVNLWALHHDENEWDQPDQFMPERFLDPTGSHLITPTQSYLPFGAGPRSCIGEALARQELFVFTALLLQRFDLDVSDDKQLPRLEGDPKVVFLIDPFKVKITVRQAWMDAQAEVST
# In short: (§1)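 Rat testicular microsomal enzyme incubated with radiolabelled substrate. The radiolabelled substrate was separated from the incubation mixture and identified by thin layer chromatography. Both the 17α-hydroxylase and the 17,20-lyase components were assessed this way.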
# [2] = target: T1, Steroid 17-alpha-hydroxylase/17,20 lyase; assay: Inhibition of 17-alpha-hydroxylase activity of rat testicular microsomal P450-17alpha; in short: as §1
SMILES,IC50 [1] [nM],IC50 [2] [nM]
Ic1ccc(Cn2ccnc2)cc1,164,730
c1ccc(Cn2ccnc2)cc1 [BENZYLIMIDAZOLE],> 3000,> 3000
CC(=O)N1CCN(c2ccc(OCC3COC(Cn4ccnc4)(c4ccc(Cl)cc4Cl)O3)cc2)CC1 (centres undefined) [KETOCONAZOLE],206,2660
Cc1ccc(S(=O)(=O)Oc2ccc(Cn3ccnc3)cc2)cc1,30,40
CCCc1ccc(S(=O)(=O)Oc2ccc(Cn3ccnc3)cc2)cc1,30,1210
O=S(=O)(Oc1ccc(Cn2ccnc2)cc1)c1ccc(-c2ccccc2)cc1,10,100
CCCCCc1ccc(S(=O)(=O)Oc2ccc(Cn3ccnc3)cc2)cc1,160,130

# Continued by falling IC50 [1], values first:
IC50 [1] [nM],IC50 [2] [nM],SMILES
1470,2500,Oc1ccc(Cn2ccnc2)cc1
40,70,CCCCc1ccc(S(=O)(=O)Oc2ccc(Cn3ccnc3)cc2)cc1
34,1040,O=S(=O)(Oc1ccc(Cn2ccnc2)cc1)c1ccc(C(F)(F)F)cc1
20,110,CCc1ccc(S(=O)(=O)Oc2ccc(Cn3ccnc3)cc2)cc1
14,200,O=S(=O)(Oc1ccc(Cn2ccnc2)cc1)c1ccc(F)cc1
